Assay results: ChEMBL document CHEMBL2169880, “Synthesis of C-Pseudonucleosides Bearing Thiazolidin-4-one as a Novel Potential Immunostimulating Agent” (2011)
The source made the active and inactive calls. The rule behind the calls is not given here.

Assays:
[1] = (§1) Immunostimulating activity in BALb/c mouse splenocytes assessed as increase in concanavalin A-induced cell proliferation at 5 uM after 72 hrs by MTT assay; type: functional, Splenocyte
Method in brief: (§2)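 Mouse splenocytes co-treated with concanavalin A and compound at 5, 10, 25, 50 or 100 μM. Incubated 72 h at 37 °C under 5% CO₂, then proliferation read by MTT. Result expressed as % increase relative to Con A alone. Means ± SEM of at least three independent experiments.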

[2] = Immunostimulating activity in BALb/c mouse splenocytes assessed as increase in concanavalin A-induced cell proliferation at 25 uM after 72 hrs by MTT assay; type: functional, Splenocyte; method in brief: as §2
[3] = Immunostimulating activity in BALb/c mouse splenocytes assessed as increase in concanavalin A-induced cell proliferation at 50 uM after 72 hrs by MTT assay; type: functional, Splenocyte; method in brief: as §2
[4] = Immunostimulating activity in BALb/c mouse splenocytes assessed as increase in concanavalin A-induced cell proliferation at 100 uM after 72 hrs by MTT assay; type: functional, Splenocyte; method in brief: as §2
[5] = Immunostimulating activity in BALb/c mouse splenocytes assessed as increase in concanavalin A-induced cell proliferation at 10 uM after 72 hrs by MTT assay; type: functional, Splenocyte; method in brief: as §2
[6] = test system: B; assay: Immunostimulating activity in BALb/c mouse CD19+ B cells at 5 uM after 72 hrs […]; type: functional, cell-based
Method in brief: (§3)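 CD3+, CD4+ and CD8+ T cells and CD19+ B cells from splenocyte cultures quantified by flow cytometry. Compound at 5, 10 or 50 μM, compared with Con A-treated cells. Means ± SEM of at least three independent experiments.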

[7] = Immunostimulating activity in BALb/c mouse splenocytes assessed as increase in LPS-induced cell proliferation at 5 uM after 72 hrs by MTT assay; type: functional, Splenocyte
Method in brief: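 Splenocyte proliferation induced by LPS, with compound added at 5 μM. Reported as % increase over LPS-treated cells. Means ± SEM of at least three independent experiments.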

[8] = test system: Splenocyte; assay: Immunostimulating activity in concanavalin A-stimulated BALb/c mouse splenocytes assessed as increase in IL4 secretion at 5 uM after 72 hrs by ELISA; type: functional
Method in brief: (§4)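 IL-4, IL-2 and IFN-γ measured by mouse ELISA in supernatants of total splenocyte cultures. Cultures contained concanavalin A (printed as 20 μM) plus compound at 5, 10 or 50 μM. Compared with Con A alone. Means ± SEM of at least three independent experiments.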

[9] = test system: T-cell; assay: Immunostimulating activity in BALb/c mouse CD8+ T cells at 5 uM after 72 hrs […]; type: functional, cell-based; method in brief: as §3
[10] = test system: Splenocyte; assay: Immunostimulating activity in BALb/c mouse splenocytes assessed as cell proliferation at 5 to 100 uM after 72 hrs by MTT assay; type: functional, cell-based
Method in brief: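 Mouse splenocytes exposed to compound without concanavalin A. Proliferation measured by MTT after 72 h at 37 °C, 5% CO₂.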

[11] = test system: T-cell; assay: Immunostimulating activity in BALb/c mouse CD3+ T cells at 5 uM after 72 hrs by […]; type: functional, cell-based; method in brief: as §3
[12] = test system: Splenocyte; assay: Immunostimulating activity in concanavalin A-stimulated BALb/c mouse splenocytes assessed as increase in IFNgamma secretion at 5 uM after 72 hrs by ELISA; type: functional, cell-based; method in brief: as §4
[13] = test system: Splenocyte; assay: Immunostimulating activity in concanavalin A-stimulated BALb/c mouse splenocytes assessed as increase in IL2 secretion at 5 uM after 72 hrs by ELISA; type: functional; method in brief: as §4
[14] = test system: T-cell; assay: Immunostimulating activity in BALb/c mouse CD4+ T cells at 5 uM after 72 hrs by MTT assay; type: functional, cell-based
[15] = test system: T-cell; assay: Immunostimulating activity in BALb/c mouse CD8+ T cells at 10 uM after 72 hrs by MTT assay; type: functional, cell-based
[16] = test system: B; assay: Immunostimulating activity in BALb/c mouse CD19+ B cells at 10 uM after 72 hrs by MTT assay; type: functional, cell-based
[17] = test system: Splenocyte; assay: Immunostimulating activity in concanavalin A-stimulated BALb/c mouse splenocytes assessed as increase in IL4 secretion at 10 uM after 72 hrs by ELISA; type: functional; method in brief: as §4
[18] = test system: Splenocyte; assay: Immunostimulating activity in concanavalin A-stimulated BALb/c mouse splenocytes assessed as increase in IFNgamma secretion at 10 uM after 72 hrs by ELISA; type: functional; method in brief: as §4
[19] = test system: Splenocyte; assay: Immunostimulating activity in concanavalin A-stimulated BALb/c mouse splenocytes assessed as increase in IL2 secretion at 10 uM after 72 hrs by ELISA; type: functional; method in brief: as §4
[20] = test system: T-cell; assay: Immunostimulating activity in BALb/c mouse CD4+ T cells at 10 uM after 72 hrs by […]; type: functional, cell-based; method in brief: as §3
[21] = test system: T-cell; assay: Immunostimulating activity in BALb/c mouse CD3+ T cells at 10 uM after 72 hrs by MTT assay; type: functional, cell-based
[22] = test system: T-cell; assay: Immunostimulating activity in BALb/c mouse CD4+ T cells at 50 uM after 72 hrs by MTT assay; type: functional, cell-based
[23] = test system: T-cell; assay: Immunostimulating activity in BALb/c mouse CD3+ T cells at 50 uM after 72 hrs by […]; type: functional, cell-based; method in brief: as §3
[24] = test system: B; assay: Immunostimulating activity in BALb/c mouse CD19+ B cells at 50 uM after 72 hrs by MTT assay; type: functional, cell-based
[25] = test system: Splenocyte; assay: Immunostimulating activity in concanavalin A-stimulated BALb/c mouse splenocytes assessed as increase in IL2 secretion at 50 uM after 72 hrs by ELISA; type: functional; method in brief: as §4
[26] = test system: Splenocyte; assay: Immunostimulating activity in concanavalin A-stimulated BALb/c mouse splenocytes assessed as increase in IL4 secretion at 50 uM after 72 hrs by ELISA; type: functional; method in brief: as §4
[27] = test system: T-cell; assay: Immunostimulating activity in BALb/c mouse CD8+ T cells at 50 uM after 72 hrs by […]; type: functional, cell-based; method in brief: as §3
[28] = test system: Splenocyte; assay: Immunostimulating activity in concanavalin A-stimulated BALb/c mouse splenocytes assessed as increase in IFNgamma secretion at 50 uM after 72 hrs by ELISA; type: functional; method in brief: as §4
[29] = test system: Splenocyte; assay: as §1; type: functional; method in brief: as §2

With `CCCCCCCCCCCCCCCCCCN1C(=O)CS[C@H]1[C@H]1O[C@H](CO)[C@@H](O)[C@@H]1O` the Activity [1] was less than 50%, the Activity [2] was less than 50% and the Activity [3] was less than 50%. The Activity [4] was less than 50% and the Activity [5] was less than 50%.

Work on `CCCCN1C(=O)CS[C@H]1[C@H]1O[C@H](CO)[C@@H](O)[C@@H]1O` yielded an Activity [1] of less than 50%, an Activity [2] of less than 50% and an Activity [3] of less than 50%. The Activity [4] was less than 50% and the Activity [5] was less than 50%.

In the case of `CCCCN1C(=O)CS[C@@H]1[C@H]1O[C@H](CO)[C@@H](O)[C@@H]1O`, the Activity [1] is reported as less than 50%, the Activity [2] is reported as less than 50% and the Activity [3] is reported as less than 50%. It also gave an Activity [4] of less than 50% and an Activity [5] of less than 50%.

For `O=C1CS[C@H]([C@H]2O[C@H](CO)[C@@H](O)[C@@H]2O)N1c1ccccc1`, the Activity [6] was “Active”, the Activity [1] was 166% and the Activity [7] was 238%. The Activity [8] was 41%, the Activity [2] was less than 50% and the Activity [9] was “inactive”. The Activity [3] was 171%, the Activity [10] was “inactive” and the Activity [11] was “Active”. The Activity [12] was “inactive”, the Activity [5] was less than 50% and the Activity [13] was 138%. For the same compound, the Activity [14] was “Active”.

With `CN1C(=O)CS[C@H]1[C@H]1O[C@H](CO)[C@@H](O)[C@@H]1O` the Activity [1] was 28%, the Activity [15] was “inactive” and the Activity [16] was “inactive”. For the same compound, the Activity [2] was 138%, the Activity [3] was 35% and the Activity [4] was 245%. For the same compound, the Activity [17] was 43%, the Activity [10] was “inactive” and the Activity [18] was 21%. For the same compound, the Activity [19] was 78%, the Activity [5] was 290% and the Activity [20] was “Active”. The Activity [21] was “Active”.

In the case of `CN1C(=O)CS[C@@H]1[C@H]1O[C@H](CO)[C@@H](O)[C@@H]1O`, the Activity [22] is reported as “Active”, the Activity [23] is reported as “Active” and the Activity [24] is reported as “inactive”. For the same compound, the Activity [1] was 111%, the Activity [25] was 37% and the Activity [2] was 91%. The Activity [3] was 327%, the Activity [4] was 230% and the Activity [10] was “inactive”. The Activity [26] was 42%, the Activity [27] was “inactive” and the Activity [5] was 98%. For the same compound, the Activity [28] was 30%.

For `O=C1CS[C@@H]([C@H]2O[C@H](CO)[C@@H](O)[C@@H]2O)N1c1ccccc1`, the Activity [6] was “Active”, the Activity [29] was “Active” and the Activity [7] was 117%. For the same compound, the Activity [8] was 39%, the Activity [2] was less than 50% and the Activity [9] was “inactive”. For the same compound, the Activity [3] was less than 50%, the Activity [4] was less than 50% and the Activity [10] was “inactive”. The Activity [11] was “Active”, the Activity [12] was “inactive” and the Activity [5] was less than 50%. The Activity [13] was 99% and the Activity [14] was “Active”.

For `CCCCCCCCN1C(=O)CS[C@H]1[C@H]1O[C@H](CO)[C@@H](O)[C@@H]1O`, the Activity [1] was less than 50%, the Activity [2] was less than 50% and the Activity [3] was less than 50%. The Activity [4] was less than 50% and the Activity [5] was less than 50%.

`CCCCCCCCN1C(=O)CS[C@@H]1[C@H]1O[C@H](CO)[C@@H](O)[C@@H]1O` gave an Activity [1] of less than 50%, an Activity [2] of less than 50% and an Activity [3] of less than 50%. For the same compound, the Activity [4] was less than 50% and the Activity [5] was less than 50%.

With `CCCCCCCCCCCCCCCCCCN1C(=O)CS[C@@H]1[C@H]1O[C@H](CO)[C@@H](O)[C@@H]1O` the Activity [1] was less than 50%, the Activity [2] was less than 50% and the Activity [3] was less than 50%. For the same compound, the Activity [4] was less than 50% and the Activity [5] was less than 50%.
